In ChEMBL document CHEMBL4689842, “EUbOPEN Chemogenomics Library wave 1” (2021):
Values joined by “and” are separate entries in the source; they are usually repeats but may differ in a detail not shown here. Equal entries are not always repeated.

Tested on: HEK-293T
Assay: Multiplex assay against HEK293T;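 for Population Tubulin-Different-Phenotype (%): share of the cells with healthy nuclei that show this phenotype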
Format: toxicity, cell-based
Conditions: human
Summary of the method: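 Compound was added to live cells that had been stained at seeding with Hoechst33342, BioTracker Green Microtubule Cytoskeleton Dye, MitoTracker Red and Annexin V Alexa Fluor 680, and imaging followed on a CQ1 microscope at 37°C and 5% CO2. CellPathfinder machine-learning gating divided cells into Hoechst high-intensity objects or normal cells, normal cells into healthy, pyknosed or fragmented nuclei, and pyknosed cells into mitotic or apoptotic. Tubulin, mitochondrial-mass and membrane-permeability phenotypes are per cents of healthy-nucleus cells.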

[1] = 12 h, 1 µM, compound concentration 1 uM, replicate 1
[2] = 12 h, 1 µM, compound concentration 1 uM, replicate 2
[3] = 12 h, 10 µM, compound concentration 10 uM, replicate 1
[4] = 12 h, 10 µM, compound concentration 10 uM, replicate 2
[5] = 24 h, 1 µM, compound concentration 1 uM, replicate 1
[6] = 24 h, 1 µM, compound concentration 1 uM, replicate 2
[7] = 24 h, 10 µM, compound concentration 10 uM, replicate 1
[8] = 24 h, 10 µM, compound concentration 10 uM, replicate 2
[9] = 48 h, 1 µM, compound concentration 1 uM, replicate 1
[10] = 48 h, 1 µM, compound concentration 1 uM, replicate 2
[11] = 48 h, 10 µM, compound concentration 10 uM, replicate 1
[12] = 48 h, 10 µM, compound concentration 10 uM, replicate 2

CNC(=O)c1ccc(Nc2nc(OC3CCCC3)c3c(-c4ccc5nc(C)oc5c4)c[nH]c3n2)c(OC)c1
Population Apoptotic (%) [1]: 36%
Population Fragmented Nuclei (%) [1]: 20%
Population Healthy Nuclei (%) [1]: 22%
Population Hoechst High Intensity Objects (%) [1]: 22%
Population Membrane Permeable-Phenotype (%) [1]: 19%
Population Mitochondria Different-Phenotype (%) [1]: 28%
Population Mitotic Cells (%) [1]: 63%
Population Normal (%) [1]: 77%
Population Pyknosed Nuclei (%) [1]: 57%
Population Tubulin-Different-Phenotype (%) [1]: 76%
Total Cell Count [1]: 469
Population Apoptotic (%) [2]: 37%
Population Fragmented Nuclei (%) [2]: 2%
Population Healthy Nuclei (%) [2]: 77%
Population Hoechst High Intensity Objects (%) [2]: 4%
Population Membrane Permeable-Phenotype (%) [2]: 18%
Population Mitochondria Different-Phenotype (%) [2]: 47%
Population Mitotic Cells (%) [2]: 62%
Population Normal (%) [2]: 95%
Population Pyknosed Nuclei (%) [2]: 19%
Population Tubulin-Different-Phenotype (%) [2]: 94%
Total Cell Count [2]: 712
Population Apoptotic (%) [3]: 26%
Population Fragmented Nuclei (%) [3]: 19%
Population Healthy Nuclei (%) [3]: 50%
Population Hoechst High Intensity Objects (%) [3]: 20%
Population Membrane Permeable-Phenotype (%) [3]: 22%
Population Mitochondria Different-Phenotype (%) [3]: 13%
Population Mitotic Cells (%) [3]: 73%
Population Normal (%) [3]: 79%
Population Pyknosed Nuclei (%) [3]: 30%
Population Tubulin-Different-Phenotype (%) [3]: 58%
Total Cell Count [3]: 532
Population Apoptotic (%) [4]: 14%
Population Fragmented Nuclei (%) [4]: 3%
Population Healthy Nuclei (%) [4]: 91%
Population Hoechst High Intensity Objects (%) [4]: 5%
Population Membrane Permeable-Phenotype (%) [4]: 13%
Population Mitochondria Different-Phenotype (%) [4]: 27%
Population Mitotic Cells (%) [4]: 85%
Population Normal (%) [4]: 94%
Population Pyknosed Nuclei (%) [4]: 4%
Population Tubulin-Different-Phenotype (%) [4]: 83%
Total Cell Count [4]: 1205
Population Apoptotic (%) [5]: 61%
Population Fragmented Nuclei (%) [5]: 28%
Population Healthy Nuclei (%) [5]: 13%
Population Hoechst High Intensity Objects (%) [5]: 25%
Population Membrane Permeable-Phenotype (%) [5]: 10%
Population Mitochondria Different-Phenotype (%) [5]: 54%
Population Mitotic Cells (%) [5]: 38%
Population Normal (%) [5]: 74%
Population Pyknosed Nuclei (%) [5]: 57%
Population Tubulin-Different-Phenotype (%) [5]: 58%
Total Cell Count [5]: 472
Population Apoptotic (%) [6]: 43%
Population Fragmented Nuclei (%) [6]: 3%
Population Healthy Nuclei (%) [6]: 80%
Population Hoechst High Intensity Objects (%) [6]: 9%
Population Membrane Permeable-Phenotype (%) [6]: 5%
Population Mitochondria Different-Phenotype (%) [6]: 66%
Population Mitotic Cells (%) [6]: 56%
Population Normal (%) [6]: 90%
Population Pyknosed Nuclei (%) [6]: 15%
Population Tubulin-Different-Phenotype (%) [6]: 78%
Total Cell Count [6]: 721
Population Apoptotic (%) [7]: 24%
Population Fragmented Nuclei (%) [7]: 20%
Population Healthy Nuclei (%) [7]: 62%
Population Hoechst High Intensity Objects (%) [7]: 15%
Population Membrane Permeable-Phenotype (%) [7]: 23%
Population Mitochondria Different-Phenotype (%) [7]: 15%
Population Mitotic Cells (%) [7]: 75%
Population Normal (%) [7]: 84%
Population Pyknosed Nuclei (%) [7]: 17%
Population Tubulin-Different-Phenotype (%) [7]: 81%
Total Cell Count [7]: 481
Population Apoptotic (%) [8]: 11%
Population Fragmented Nuclei (%) [8]: 10%
Population Healthy Nuclei (%) [8]: 86%
Population Hoechst High Intensity Objects (%) [8]: 5%
Population Membrane Permeable-Phenotype (%) [8]: 17%
Population Mitochondria Different-Phenotype (%) [8]: 11%
Population Mitotic Cells (%) [8]: 88%
Population Normal (%) [8]: 94%
Population Pyknosed Nuclei (%) [8]: 2%
Population Tubulin-Different-Phenotype (%) [8]: 87%
Total Cell Count [8]: 1423

Cc1ccc(C(=O)Nc2cccc(C(F)(F)F)c2)cc1Nc1nc(-c2cccnc2)nc2c1cnn2C
Population Apoptotic (%) [1]: 63%
Population Fragmented Nuclei (%) [1]: 15%
Population Healthy Nuclei (%) [1]: 33%
Population Hoechst High Intensity Objects (%) [1]: 19%
Population Membrane Permeable-Phenotype (%) [1]: 1%
Population Mitochondria Different-Phenotype (%) [1]: 94%
Population Mitotic Cells (%) [1]: 36%
Population Normal (%) [1]: 80%
Population Pyknosed Nuclei (%) [1]: 50%
Population Tubulin-Different-Phenotype (%) [1]: 94%
Total Cell Count [1]: 318
Population Apoptotic (%) [2]: 27%
Population Fragmented Nuclei (%) [2]: 7%
Population Healthy Nuclei (%) [2]: 25%
Population Hoechst High Intensity Objects (%) [2]: 9%
Population Membrane Permeable-Phenotype (%) [2]: 7%
Population Mitochondria Different-Phenotype (%) [2]: 52%
Population Mitotic Cells (%) [2]: 72%
Population Normal (%) [2]: 90%
Population Pyknosed Nuclei (%) [2]: 66%
Population Tubulin-Different-Phenotype (%) [2]: 89%
Total Cell Count [2]: 162
Population Apoptotic (%) [3]: 86%
Population Fragmented Nuclei (%) [3]: 16%
Population Healthy Nuclei (%) [3]: 7%
Population Hoechst High Intensity Objects (%) [3]: 19%
Population Membrane Permeable-Phenotype (%) [3]: 8%
Population Mitochondria Different-Phenotype (%) [3]: 91%
Population Mitotic Cells (%) [3]: 13%
Population Normal (%) [3]: 80%
Population Pyknosed Nuclei (%) [3]: 75%
Population Tubulin-Different-Phenotype (%) [3]: 91%
Total Cell Count [3]: 200
Population Apoptotic (%) [4]: 78%
Population Fragmented Nuclei (%) [4]: 5%
Population Healthy Nuclei (%) [4]: 13%
Population Hoechst High Intensity Objects (%) [4]: 5%
Population Membrane Permeable-Phenotype (%) [4]: 4%
Population Mitochondria Different-Phenotype (%) [4]: 96%
Population Mitotic Cells (%) [4]: 21%
Population Normal (%) [4]: 94%
Population Pyknosed Nuclei (%) [4]: 81%
Population Tubulin-Different-Phenotype (%) [4]: 92%
Total Cell Count [4]: 190
Population Apoptotic (%) [5]: 64%
Population Fragmented Nuclei (%) [5]: 14%
Population Healthy Nuclei (%) [5]: 38%
Population Hoechst High Intensity Objects (%) [5]: 16%
Population Membrane Permeable-Phenotype (%) [5]: 2%
Population Mitochondria Different-Phenotype (%) [5]: 92%
Population Mitotic Cells (%) [5]: 35%
Population Normal (%) [5]: 83%
Population Pyknosed Nuclei (%) [5]: 46%
Population Tubulin-Different-Phenotype (%) [5]: 90%
Total Cell Count [5]: 330
Population Apoptotic (%) [6]: 51%
Population Fragmented Nuclei (%) [6]: 7%
Population Healthy Nuclei (%) [6]: 43%
Population Hoechst High Intensity Objects (%) [6]: 6%
Population Membrane Permeable-Phenotype (%) [6]: 11%
Population Mitochondria Different-Phenotype (%) [6]: 64%
Population Mitotic Cells (%) [6]: 48%
Population Normal (%) [6]: 93%
Population Pyknosed Nuclei (%) [6]: 48%
Population Tubulin-Different-Phenotype (%) [6]: 97%
Total Cell Count [6]: 172
Population Apoptotic (%) [7]: 89%
Population Fragmented Nuclei (%) [7]: 16%
Population Healthy Nuclei (%) [7]: 10%
Population Hoechst High Intensity Objects (%) [7]: 22%
Population Membrane Permeable-Phenotype (%) [7]: 0%
Population Mitochondria Different-Phenotype (%) [7]: 100%
Population Mitotic Cells (%) [7]: 10%
Population Normal (%) [7]: 77%
Population Pyknosed Nuclei (%) [7]: 72%
Population Tubulin-Different-Phenotype (%) [7]: 100%
Total Cell Count [7]: 225
Population Apoptotic (%) [8]: 85%
Population Fragmented Nuclei (%) [8]: 5%
Population Healthy Nuclei (%) [8]: 24%
Population Hoechst High Intensity Objects (%) [8]: 4%
Population Membrane Permeable-Phenotype (%) [8]: 4%
Population Mitochondria Different-Phenotype (%) [8]: 95%
Population Mitotic Cells (%) [8]: 14%
Population Normal (%) [8]: 95%
Population Pyknosed Nuclei (%) [8]: 70%
Population Tubulin-Different-Phenotype (%) [8]: 95%
Total Cell Count [8]: 205
Population Apoptotic (%) [9]: 52%
Population Fragmented Nuclei (%) [9]: 21%
Population Healthy Nuclei (%) [9]: 45%
Population Hoechst High Intensity Objects (%) [9]: 15%
Population Membrane Permeable-Phenotype (%) [9]: 4%
Population Mitochondria Different-Phenotype (%) [9]: 74%
Population Mitotic Cells (%) [9]: 47%
Population Normal (%) [9]: 84%
Population Pyknosed Nuclei (%) [9]: 33%
Population Tubulin-Different-Phenotype (%) [9]: 88%
Total Cell Count [9]: 371
Population Apoptotic (%) [10]: 47%
Population Fragmented Nuclei (%) [10]: 6%
Population Healthy Nuclei (%) [10]: 63%
Population Hoechst High Intensity Objects (%) [10]: 9%
Population Membrane Permeable-Phenotype (%) [10]: 8%
Population Mitochondria Different-Phenotype (%) [10]: 43%
Population Mitotic Cells (%) [10]: 52%
Population Normal (%) [10]: 90%
Population Pyknosed Nuclei (%) [10]: 30%
Population Tubulin-Different-Phenotype (%) [10]: 96%
Total Cell Count [10]: 230
Population Apoptotic (%) [11]: 86%
Population Fragmented Nuclei (%) [11]: 23%
Population Healthy Nuclei (%) [11]: 15%
Population Hoechst High Intensity Objects (%) [11]: 20%
Population Membrane Permeable-Phenotype (%) [11]: 6%
Population Mitochondria Different-Phenotype (%) [11]: 100%
Population Mitotic Cells (%) [11]: 13%
Population Normal (%) [11]: 79%
Population Pyknosed Nuclei (%) [11]: 60%
Population Tubulin-Different-Phenotype (%) [11]: 96%
Total Cell Count [11]: 258
Population Apoptotic (%) [12]: 89%
Population Fragmented Nuclei (%) [12]: 8%
Population Healthy Nuclei (%) [12]: 29%
Population Hoechst High Intensity Objects (%) [12]: 7%
Population Membrane Permeable-Phenotype (%) [12]: 1%
Population Mitochondria Different-Phenotype (%) [12]: 93%
Population Mitotic Cells (%) [12]: 10%
Population Normal (%) [12]: 92%
Population Pyknosed Nuclei (%) [12]: 61%
Population Tubulin-Different-Phenotype (%) [12]: 93%
Total Cell Count [12]: 209

Cn1nc(C(=O)NCc2ccc(C(=O)O)cc2)cc1-c1ccc2[nH]ccc2c1 [BI 4395]
Population Apoptotic (%) [3]: 20% and 23%
Population Fragmented Nuclei (%) [3]: 9% and 10%
Population Healthy Nuclei (%) [3]: 78% and 75%
Population Hoechst High Intensity Objects (%) [3]: 9% and 8%
Population Membrane Permeable-Phenotype (%) [3]: 4% and 2%
Population Mitochondria Different-Phenotype (%) [3]: 2% and 7%
Population Mitotic Cells (%) [3]: 79% and 76%
Population Normal (%) [3]: 90% and 91%
Population Pyknosed Nuclei (%) [3]: 12% and 14%
Population Tubulin-Different-Phenotype (%) [3]: 2% and 3%
Total Cell Count [3]: 895 and 750
Population Apoptotic (%) [4]: 5% and 6%
Population Healthy Nuclei (%) [4]: 84%
Population Hoechst High Intensity Objects (%) [4]: 1%
Population Membrane Permeable-Phenotype (%) [4]: 1%
Population Mitochondria Different-Phenotype (%) [4]: 4%
Population Mitotic Cells (%) [4]: 94% and 93%
Population Normal (%) [4]: 98%
Population Pyknosed Nuclei (%) [4]: 5% and 4%
Population Tubulin-Different-Phenotype (%) [4]: 4%
Total Cell Count [4]: 1558 and 1918
Population Apoptotic (%) [7]: 15% and 13%
Population Fragmented Nuclei (%) [7]: 11% and 14%
Population Healthy Nuclei (%) [7]: 81% and 80%
Population Hoechst High Intensity Objects (%) [7]: 6% and 4%
Population Membrane Permeable-Phenotype (%) [7]: 9% and 6%
Population Mitochondria Different-Phenotype (%) [7]: 2% and 4%
Population Mitotic Cells (%) [7]: 84% and 86%
Population Normal (%) [7]: 93% and 95%
Population Pyknosed Nuclei (%) [7]: 6% and 5%
Population Tubulin-Different-Phenotype (%) [7]: 3% and 5%
Total Cell Count [7]: 1152 and 1021
Population Fragmented Nuclei (%) [8]: 26% and 29%
Population Healthy Nuclei (%) [8]: 71% and 68%
Population Hoechst High Intensity Objects (%) [8]: 2% and 3%
Population Membrane Permeable-Phenotype (%) [8]: 4%
Population Mitochondria Different-Phenotype (%) [8]: 1%
Population Mitotic Cells (%) [8]: 98% and 91%
Population Normal (%) [8]: 97% and 96%
Population Pyknosed Nuclei (%) [8]: 2% and 1%
Total Cell Count [8]: 2665 and 3275
